Assay results: ChEMBL document CHEMBL4513216, “Probing the Open Global Health Chemical Diversity Library for Multistage-Active Starting Points for Next-Generation Antimalarials” (ACS Infect Dis, 2020)

test: Toxicity liver stage against HepG2, at 10uM; format: cell-based; set-up: test concentration 10 uM, cell line HepG2-A16-CD81EGFP; settings: human, HepG2-A16-CD81EGFP cells; read-out: INHIBITION
How it was run: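 Uninfected HepG2-A16-CD81EGFP cells, 3 × 10^3 per well, 1536-well, plated on prespotted compound at 10 μM final, parasite-free screening media added to match infected plates; puromycin 10 μM positive, DMSO 0.5% negative; run in parallel with 48 h PbLuc assay at 37 °C, 5% CO2; viability by CellTiter-Glo luminescence, normalized to controls.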

| Structure (SMILES) | cytotoxicity at 10 µM [%] |
| --- | --- |
| O=C(NCC1(O)CCOCC1)c1ccc(F)cc1 | -9.52 |
| CCCS(=O)(=O)N1CC[C@H]2OCC[C@@]2(c2nnc(C)o2)C1 | 8.43 |
| CN(C)C(=O)N1C[C@@H]2COC[C@]2(c2nnc(C3CC3)o2)C1 | -4.05 |
| COc1cc(C(=O)NCC2CC2)nc2c(C)cc(F)cc12 | 7.52 |
| Cc1cnc(NC(=O)CSC2CCc3ccccc3NC2=O)s1 (stereo not given) | -2.34 |
| CSCC(C)(O)CNC(=O)c1cc(Br)ccc1Cl (stereo not given) | -25.1 |
| Cc1c(Cl)c(C(=O)NC(C)CN2CCOCC2)nn1C (stereo not given) | -1.77 |
| Cc1cccc(Cc2cc(C)nc(C3CCCNC3)c2)c1 (stereo not given) | 1.58 |
| COc1ccc(CNC(Cc2ccsc2)c2ncccc2C)cc1OC (stereo not given) | 0.735 |
| CNc1cncc(C2CCCN2C(=O)c2ccc3c(c2)CCC3)n1 (stereo not given) | -15.1 |
| Cc1ccc(-c2cc(N)c(=O)n(CC(=O)NC3CCCCC3)n2)s1 | 2.98 |
| NCc1cnn(-c2ccccc2C(=O)NCCCn2ccnc2)c1 | -3.01 |
| N#Cc1cccc(OCCN2CCC(C(=O)N3CCOCC3)CC2)c1 | -42.3 |
| Cc1cnc(N2CCC(OCCN3CCCCC3)C2)nc1C (stereo not given) | -43.9 |
| Cc1nc(-c2cccs2)ccc1C(=O)N1CCN(CC(C)O)CC1 (stereo not given) | -45.1 |
| CCCn1ccnc1-c1cccc(NC(=O)C2CCCOC2)c1 (stereo not given) | -2.43 |
| Clc1cc(CN2CCCN3CCCC3C2)c2ncccc2c1 (stereo not given) | 19.5 |
| CCN(Cc1nc(-c2ccco2)no1)Cc1cccc2c1OCO2 | 8.33 |
| CC(C)COc1cncc(NCCc2nnc3ccccn23)n1 | 7.55 |
| CC(C)N(C)S(=O)(=O)NCc1cccnc1N(C)C | 2.57 |
| CCNC(=O)c1ccc(NC(=O)N(C)Cc2cccn2C)c(C)c1 | -0.132 |
| CCN1CCCC(NC(=O)c2ccc(C)[nH]c2=O)C1 (stereo not given) | 9.95 |

| Structure (SMILES) | cytotoxicity at 10 µM [%] |
| --- | --- |
| CN(c1nc(Cn2cnccc2=O)cs1)C1CC1 | -6.59 |
| CCc1ccc(CNc2cc(-c3ccoc3C)nn2CCO)o1 | 0.485 |
| CCCC(=O)NC1CCCN(c2cncc(Br)c2)C1 (stereo not given) | -38.5 |
| Cn1c(N)nnc1SCc1c(F)cccc1Br | -43.2 |
| CCc1nc(CN2CCCN(C(=O)Cc3cccs3)CC2)cs1 | 2.55 |
| COc1ccc(C)cc1C(C)NS(=O)(=O)c1ccc2c(c1)CCC(=O)N2 (stereo not given) | -33 |
| Cc1c(C(=O)NC2CCCOC2)nnn1-c1ccc(Cl)cc1F (stereo not given) | 8.55 |
| CCOC(=O)C1CCN(C(=O)CN2CCCC2c2ccsc2)CC1 (stereo not given) | -5.42 |
| CC(=O)Nc1nc(CS(=O)(=O)Cc2ccccc2)cs1 | -3.39 |
| C=C(C)CN1CCC(NC(=O)NCCc2ccc(N(C)C)cc2)CC1 | 2.2 |
| CCOc1cc(CN(C)CCC(=O)OC)ccc1OC(F)F | -0.769 |
| Cc1cc(=O)n2ncnc2n1CC(O)COCc1ccccc1Cl (stereo not given) | 3.52 |
| Cc1sc2nc(C(F)(F)F)nc(N3CCN(S(C)(=O)=O)CC3)c2c1C | -8.07 |
| NC(c1ccc(F)cc1)c1cccs1 (stereo not given) | 15.6 |
| O=C(C1CCCN(Cc2cccnc2)C1)N1CCc2sccc2C1 (stereo not given) | 7.99 |
| Cc1cnn(CCNC(C)c2nnc(-c3ccccc3)o2)c1 (stereo not given) | -2.4 |
| Cc1cc(C)cc(C(=O)NCCCNc2ncccn2)c1 | 32.4 |
| OCCNC1CCc2cc3c(cc21)OCCO3 (stereo not given) | -5.82 |
| Cc1cccc(N2CCN(C(=O)c3c(C)nn(C)c3C)CC2)c1C | -7.28 |
| CCCNC(=O)c1cccc(CNCc2csc(C(C)C)n2)c1 | 6.14 |
| CC(=O)NS(=O)(=O)c1ccc(F)c(C(F)(F)F)c1 | -4.73 |
| CC(C)N(Cc1ccc(C#N)cc1)C(=O)NCCNc1ncccn1 | 3.78 |

| Structure (SMILES) | cytotoxicity at 10 µM [%] |
| --- | --- |
| COc1cc(F)cc(NC(=O)NCc2cccc(N(C)C)n2)c1 | 25 |
| O=C(Cc1ccc(F)cc1)NCCNS(=O)(=O)C1CCCC1 | 9.31 |
| CC1c2ncc(COc3cccnc3)n2CCN1Cc1ccco1 (stereo not given) | -105 |
| Cc1ccoc1C(=O)N1CC[C@H]2C[C@H](c3nnc(C4CC4)o3)O[C@@H]2C1 | -105 |
| Cc1noc([C@H]2C[C@@H]3CCN(C(=O)N(C)C)C[C@H]3O2)n1 | 2.8 |
| COCCC(=O)N1CC2(CCN(Cc3ccoc3)C2)C1 | 8.47 |
| CC(C)Nc1nc(N2CCOCC2)nc2c1CN(Cc1ccoc1)CC2 | 1.52 |
| CNCC(=O)Nc1ccc(-c2cnc(NCCS(C)(=O)=O)nc2)cc1 | -3.08 |
| CC1(C)C(C(=O)NCCC2CN(Cc3c[nH]cn3)CCO2)C1(C)C (stereo not given) | -3.67 |
| CC(C)Cc1ncc2c(n1)CN(C(=O)Cn1c(=O)oc3ccccc31)C2 | -36.2 |
| Cc1cc(C(F)(F)F)nc(CNC(=O)C2CCCCCN2C)n1 (stereo not given) | -46 |
| Cc1nccn1-c1ccc(NC(=O)C2CCCN2CC2CC2)cc1 (stereo not given) | -14 |
| COc1nc2c(cc1C(=O)N1CCCOC(CN3CCCC3)C1)CCC2 (stereo not given) | -48.8 |
| CCc1nc2c(NCC3COc4c(cccc4OC)C3)ncnc2o1 (stereo not given) | -0.164 |
| CN(C)C(=O)c1cccnc1N1CCOC(c2ccc(Cl)cc2)C1 (stereo not given) | 9.39 |
| Oc1ccccc1CN1CCC(n2cc(-c3ccc(F)cc3)nn2)CC1 | -2.68 |
| COc1cc(S(=O)(=O)N2C[C@@H](C)[C@@](C)(O)C2)c(C)cc1C | -2.06 |
| Cc1cc(C(=O)NCc2cccnc2N2CCCC(O)C2)c(C)o1 (stereo not given) | 16.3 |
| O=C(c1cc(=O)n(-c2ccccc2)[nH]1)N1CCCC(c2ccn[nH]2)C1 (stereo not given) | -2.21 |
| COc1ccc(OC2CCN(c3ccncc3)CC2)cc1 | 2.1 |
| COc1ccc2c(c1)C(C(=O)N(C)CCCc1cnn(C)c1)CC(=O)N2 (stereo not given) | -46.9 |
| Oc1cccc(CN2CCN(C3CCc4ccccc4C3)CC2)c1 (stereo not given) | 6.42 |

| Structure (SMILES) | cytotoxicity at 10 µM [%] |
| --- | --- |
| CC(C)(O)CCc1cccc(C(=O)NCc2cnn3cccnc23)c1 | -44.8 |
| O=C(NCc1nc(NC2CCCC2)c2cc(Cl)ccc2n1)c1cscn1 | 7.12 |
| NC(=O)CN1CCC(C(=O)NCc2nc(-c3ccc(F)cc3)cs2)CC1 | -5.79 |
| O=C(c1cc2c([nH]c1=O)CCC2)N1CCCCC1c1cccc(F)c1 (stereo not given) | -6.22 |
| Cc1cc(C(=O)N[C@H]2COC[C@@H]2N2CCOCC2)c2ccc(F)cc2n1 | -48.2 |
| Cc1ccsc1-c1nc(CN(C)Cc2cc[nH]n2)c(C)o1 | 10.3 |
| CCCN1CCc2[nH]cnc2C12CCN(C(=O)CCn1cccn1)CC2 | 7.36 |
| COC[C@]1(O)CCN(C(=O)c2cccc(CN(C)C)c2)CC1(C)C | 3.26 |
| O=C(NC1CC1)c1nc(Cn2c(C(F)F)nc3ccccc32)no1 | 7.59 |
| CCN(CCO)C[C@@H]1CN(c2nc(C)cc(C)n2)C[C@@H]1CO | -5.34 |
| COc1cc(N2CCOC(c3ccc(F)cc3)C2)ncn1 (stereo not given) | 15.3 |
| CC(C)[C@@H]1CN(CCCOc2ccc(F)cc2)C[C@H]1NS(C)(=O)=O | -46.4 |
| Cc1ccc(C(=O)NCCN2CCOCC2)cc1N(C)S(C)(=O)=O | 15.1 |
| CCC(CO)N(CC=C(C)C)Cc1ccsc1 (stereo not given) | 6.07 |
| COc1ccc(-c2nc3c([nH]2)CCNC3C(=O)O)c2ccccc12 (stereo not given) | 8.63 |
| Cc1cc(C)c2cc(CNCC3CCCO3)c3nn(C)c(=O)n3c2c1 (stereo not given) | -4.63 |
| CC(=O)N1CCCC(Cc2cncc(Br)c2)CC1 (stereo not given) | 4.99 |
| O=C(CN1C=Nc2ccccc2S1(=O)=O)NCCCc1ccccc1 | -3.54 |
| CN(CCOc1cccc(F)c1)Cc1nc2c(cnn2C)c(=O)[nH]1 | -0.966 |
| NC(=O)C1CCN(Cc2csc(-c3ncccn3)n2)CC1 | -6.04 |
| c1ccc2oc(CN3CCCCC3Cn3cncn3)nc2c1 (stereo not given) | -13.9 |
| CCc1nccn1C1CCCN(C(=O)c2cnn3cccnc23)C1 (stereo not given) | -18.2 |

| Structure (SMILES) | cytotoxicity at 10 µM [%] |
| --- | --- |
| O=C(COc1ccc(Cl)cc1)N1CCOCC1c1ncon1 (stereo not given) | -21 |
| CC(NC(=O)CSCC#N)c1ccccc1 (stereo not given) | -5.9 |
| c1ccc2oc(N3CCCCC3Cn3cncn3)nc2c1 (stereo not given) | -7.59 |
| CC(C)c1nc(C2CCCN2CC(=O)Nc2ccc(Cl)cn2)no1 (stereo not given) | -3.13 |
| Cc1cnn(CC(C)NCc2ccc(OCc3ccncc3)cc2)c1 (stereo not given) | 3.15 |
| Cc1ccc(Cc2cnc(NC(=O)C3CNC(=O)N3)s2)cc1F (stereo not given) | 1.11 |
| Cc1ccccc1CCNC(=O)C1CC(=O)N(CC(F)(F)F)C1 (stereo not given) | -6.17 |
| Fc1cccc(F)c1Cn1c(C2CCNCC2)cc2cccnc21 | -3.4 |
| Cc1ccc(CN(CCCn2ccnc2)Cc2ccccc2O)s1 | -14.6 |
| Cn1nc(C2CCCN(Cc3ccc(F)c(F)c3)C2)c2nccnc21 (stereo not given) | -2.9 |
| Cc1noc(C)c1CN1CC[C@H]2OCC[C@@H](C(=O)NCC3CC3)[C@H]2C1 | 1.27 |
| CN1CCN(Cc2cn3c(n2)CN(C(=O)c2cccn2C)CC3)CC1 | 2.89 |
| COc1ccc(C[C@H]2CN(c3cc(OC)ncn3)CC[C@@H]2OC)cc1 | 50 |
| CN(Cc1ccncc1)C1CC2(CCN(c3ncc(F)cn3)CC2)C1 | 52.4 |
| Cn1cc(C(=O)NCc2cn3c(n2)CN(C2CCOCC2)CC3)cn1 | 11.2 |
| Cc1cnc(N2CCC3(CC(=O)N(Cc4csc(C)n4)C3)C2)nc1 (stereo not given) | -0.211 |
| CCOc1c(Br)cc(CNCCc2nnc3n2CCCCC3)cc1OC | -59.6 |
| O=C(NCc1ccccn1)[C@@H]1CCO[C@@H]2CCN(Cc3ccoc3)C[C@H]21 | 5.33 |
| O=C1CC[C@H]2[C@H](CCN2c2ncccn2)N1c1ccccc1 | 5.77 |
| CN(Cc1ccco1)[C@@H]1CN(Cc2cccnc2)[C@@H]2CCCO[C@H]12 | -79.8 |
| CC(C)=CCN1C[C@@H]2CC[C@H]1CN(Cc1coc(C)n1)C2 | 1.25 |
| CCCn1nccc1NC(=O)CN1CCc2cnc(C(C)C)nc2C1 | -5.59 |
